Assay results published in ChEMBL document CHEMBL1151895, “Discovery, synthesis, and biological evaluation of piperidinol analogs with anti-tuberculosis activity” (Bioorg Med Chem, 2009).
Converted amounts (≈) assume the structure as drawn.

Experiments:
[1] = system: Mycobacterium tuberculosis; experiment: Antimicrobial activity against Mycobacterium tuberculosis H37Rv after 9 to 12 days by CLSI microbroth dilution technique; type: functional
Summary of the method: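 M. tuberculosis H37Rv grown in Middlebrook 7H9 with 10% OADC to OD600 0.4–0.6, frozen in aliquots of known CFU/mL. Compounds serially diluted in DMSO, added to 7H9 medium; 2×10^4 bacteria per well. Incubated at 37 °C for […]. MIC90 read visually as concentration inhibiting 90% of growth. Isoniazid control run in each experiment.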

[2] = Cytotoxicity against african green monkey Vero cells after 72 hrs by alamar blue assay; type: cell-based; settings: chlorocebus sabaeus, read-out: LD50
Summary of the method: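 Vero cells grown in phenol-free L15 medium with glutamine, penicillin-streptomycin and 10% bovine calf serum at 37°C. Compounds tested by microplate dilution for 72 h at 37°C. alamarBlue then added and plates incubated overnight at 37°C. Drug LD50 determined.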

[3] = Therapeutic index, CC50 for african green monkey Vero cells to MIC for Mycobacterium tuberculosis H37Rv; type: cell-based
Mus musculus = experiment: Toxicity in mouse assessed as death at 50 to 100 mg/kg; type: organism-based; design: dose 50-100 mg/kg; settings: in vivo

## N#CC1(c2ccccc2)CCN(C[C@@H](O)COc2ccc(Cl)cc2)CC1
[1]
  MIC: 25 µg/mL (≈ 67.4 µM)

## O[C@@H](COc1ccc(OC(F)(F)F)cc1)CN1CCC(O)(c2ccc(Cl)c(C(F)(F)F)c2)CC1
[1]
  MIC: 3.6 µg/mL (≈ 7.01 µM)
[2]
  CC50 at 72 h: 17.7 µg/mL (≈ 34.4 µM)
[3]
  selectivity ratio: 4.9

## O[C@@H](COc1ccc(Cl)cc1)CN1CCC(O)(c2ccc(Cl)c(C(F)(F)F)c2)CC1
[1]
  MIC: 1.4 µg/mL (≈ 3.02 µM)
[2]
  CC50 at 72 h: 18.2 µg/mL (≈ 39.2 µM)
[3]
  selectivity ratio: 13.3
Mus musculus
  Activity: Toxic

## O[C@H](COc1ccc(F)cc1)CN1CCC(O)(c2ccc(Cl)c(C(F)(F)F)c2)CC1
[1]
  MIC: 3.9 µg/mL (≈ 8.71 µM)
[2]
  CC50 at 72 h: 25.8 µg/mL (≈ 57.6 µM)
[3]
  selectivity ratio: 6.6

## O[C@H](COc1ccccc1)CN1CCC(O)(c2ccc(Cl)c(C(F)(F)F)c2)CC1
[1]
  MIC: 8.3 µg/mL (≈ 19.3 µM)
[2]
  CC50 at 72 h: 34.9 µg/mL (≈ 81.2 µM)
[3]
  selectivity ratio: 4.2

## Cc1cccc(C)c1OC[C@H](O)CN1CCC(O)(c2ccc(Cl)c(C(F)(F)F)c2)CC1
[1]
  MIC: 5.9 µg/mL (≈ 12.9 µM)
[2]
  CC50 at 72 h: 19.3 µg/mL (≈ 42.1 µM)
[3]
  selectivity ratio: 3.3

## O[C@H](COc1ccc(Cl)c(Cl)c1)CN1CCC(O)(c2ccc(Cl)c(C(F)(F)F)c2)CC1
[1]
  MIC: 7.3 µg/mL (≈ 14.6 µM)
[2]
  CC50 at 72 h: 18.7 µg/mL (≈ 37.5 µM)
[3]
  selectivity ratio: 2.6

## O[C@H](COc1ccc(OC(F)(F)F)cc1)CN1CCC(O)(c2ccc(Cl)c(C(F)(F)F)c2)CC1
[1]
  MIC: 7.3 µg/mL (≈ 14.2 µM)
[2]
  CC50 at 72 h: 17.6 µg/mL (≈ 34.3 µM)
[3]
  selectivity ratio: 2.4

## O[C@H](COc1ccc(C(F)(F)F)cc1)CN1CCC(O)(c2ccc(Cl)c(C(F)(F)F)c2)CC1
[1]
  MIC: 1.7 µg/mL (≈ 3.41 µM)
[2]
  CC50 at 72 h: 18.7 µg/mL (≈ 37.6 µM)
[3]
  selectivity ratio: 11

## O[C@@H](COc1ccc(C(F)(F)F)cc1)CN1CCC(O)(c2ccc(Cl)c(C(F)(F)F)c2)CC1
[1]
  MIC: 5.2 µg/mL (≈ 10.4 µM)
[2]
  CC50 at 72 h: 18.3 µg/mL (≈ 36.8 µM)
[3]
  selectivity ratio: 3.5

## O[C@@H](COc1ccc(F)cc1)CN1CCC(O)(c2ccc(Cl)c(C(F)(F)F)c2)CC1
[1]
  MIC: 10.4 µg/mL (≈ 23.2 µM)
[2]
  CC50 at 72 h: 20.8 µg/mL (≈ 46.4 µM)
[3]
  selectivity ratio: 2

## Cc1cccc(C)c1OC[C@@H](O)CN1CCC(O)(c2ccc(Cl)c(C(F)(F)F)c2)CC1
[1]
  MIC: 4.7 µg/mL (≈ 10.3 µM)
[2]
  CC50 at 72 h: 19 µg/mL (≈ 41.5 µM)
[3]
  selectivity ratio: 4.1

## O[C@@H](COc1ccc(Cl)cc1)CN1CCC(O)(c2cccc(C(F)(F)F)c2)CC1
[1]
  MIC: 25 µg/mL (≈ 58.2 µM)

## O[C@@H](COc1ccc(Cl)cc1)CN1CC=C(c2ccc(Cl)cc2)CC1
[1]
  MIC: > 200 µg/mL

## O[C@H](COc1ccc(Cl)cc1)CN1CCC(O)(c2ccc(Cl)c(C(F)(F)F)c2)CC1
[1]
  MIC: 3.8 µg/mL (≈ 8.18 µM)
[2]
  CC50 at 72 h: 17.9 µg/mL (≈ 38.6 µM)
[3]
  selectivity ratio: 4.7

## O[C@@H](COc1ccc(Cl)c(Cl)c1)CN1CCC(O)(c2ccc(Cl)c(C(F)(F)F)c2)CC1
[1]
  MIC: 3.1 µg/mL (≈ 6.22 µM)
[2]
  CC50 at 72 h: 18 µg/mL (≈ 36.1 µM)
[3]
  selectivity ratio: 5.8

## O[C@@H](COc1ccccc1)CN1CCC(O)(c2ccc(Cl)c(C(F)(F)F)c2)CC1
[1]
  MIC: 18.8 µg/mL (≈ 43.7 µM)
[2]
  CC50 at 72 h: 27.7 µg/mL (≈ 64.4 µM)
[3]
  selectivity ratio: 1.5

## O[C@@H](COc1ccc(Cl)cc1)CN1CCC(O)(c2ccc(Cl)cc2)CC1
[1]
  MIC: 25 µg/mL (≈ 63.1 µM)

## O[C@H](CSc1ccccc1)CN1CCC(O)(c2ccc(Cl)c(C(F)(F)F)c2)CC1
[1]
  MIC: 5.2 µg/mL (≈ 11.7 µM)
[2]
  CC50 at 72 h: 35.7 µg/mL (≈ 80.1 µM)
[3]
  selectivity ratio: 6.8

## O[C@@H](COc1ccc(Cl)cc1)CN1CCC(O)(c2ccccc2)CC1
[1]
  MIC: 100 µg/mL (≈ 276 µM)

## O[C@@H](CSc1ccccc1)CN1CCC(O)(c2ccc(Cl)c(C(F)(F)F)c2)CC1
[1]
  MIC: 8.3 µg/mL (≈ 18.6 µM)
[2]
  CC50 at 72 h: 37.1 µg/mL (≈ 83.2 µM)
[3]
  selectivity ratio: 4.4

## OC(COc1ccccc1)CN1CCC(O)(c2ccc(Cl)c(C(F)(F)F)c2)CC1 (racemic)
[1]
  MIC: 10.4 µg/mL (≈ 24.2 µM)
[2]
  CC50 at 72 h: 19.5 µg/mL (≈ 45.4 µM)
[3]
  selectivity ratio: 1.9

## OC(COc1ccc(Cl)cc1)CN1CCC(O)(c2ccc(Cl)c(C(F)(F)F)c2)CC1 (racemic)
[1]
  MIC: 1.5 µg/mL (≈ 3.23 µM)
[2]
  CC50 at 72 h: 17.9 µg/mL (≈ 38.6 µM)
[3]
  selectivity ratio: 11.9
